The record followed here is ChEMBL document CHEMBL4190362, “Synthesis, biological evaluation and quantitative structure-active relationships of 1,3-thiazolidin-4-one derivatives. A promising chemical scaffold endowed with high antifungal potency and low cytotoxicity” (Eur J Med Chem, 2017).

One assay concerns Staphylococcus aureus. The assay can be described thus: Antibacterial activity against Staphylococcus aureus assessed as inhibition of microbial growth incubated for 18 to 22 hrs by broth microdilution method. Format: functional. A digest of the protocol:
(§1)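 Broth microdilution in Mueller-Hinton II broth following NCCLS recommendations; compounds dissolved in DMSO.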

For another assay, the system named is Staphylococcus warneri. Briefly: Antibacterial activity against Staphylococcus warneri assessed as inhibition of microbial growth incubated for 18 to 22 hrs by broth microdilution method. Format: functional. A digest of the protocol:
as §1

A further assay deals with Enterococcus faecalis. Briefly: Antibacterial activity against Streptococcus faecalis assessed as inhibition of microbial growth incubated for 18 to 22 hrs by broth microdilution method. The class given is functional. A digest of the protocol: as §1
In general terms: In broth dilution the organism is exposed to a series of concentrations in liquid medium.

The next assay has as its system Escherichia coli. Briefly: Antibacterial activity against Escherichia coli assessed as inhibition of microbial growth incubated for 18 to 22 hrs by broth microdilution method. Format: functional. The procedure, abridged:
as §1

Another assay relates to Proteus mirabilis. Briefly: Antibacterial activity against Proteus mirabilis assessed as inhibition of microbial growth incubated for 18 to 22 hrs by broth microdilution method. The class given is functional. The procedure, abridged:
as §1

In a further assay the test system is Enterobacter. The assay can be described thus: Antibacterial activity against Enterobacter spp. assessed as inhibition of microbial growth incubated for 18 to 22 hrs by broth microdilution method. The class given is functional. A digest of the protocol:
as §1

Another assay concerns Klebsiella oxytoca. The assay can be described thus: Antibacterial activity against Klebsiella oxytoca assessed as inhibition of microbial growth incubated for 18 to 22 hrs by broth microdilution method. Format: functional. The procedure, abridged: as §1
For the next assay, the system named is Candida albicans. Briefly: Antifungal activity against Candida albicans clinical isolates assessed as inhibition of microbial growth incubated for 24 hrs by broth microdilution method. Format: functional. A digest of the protocol:
(§2)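 Twenty-two clinical Candida isolates (8 C. albicans, 4 C. glabrata, 3 C. tropicalis, 3 C. krusei, 2 C. parapsilosis, 2 C. sake) were identified by colony morphology and biochemistry and subcultured at 35 °C for purity. Compounds were dissolved in DMSO and tested by broth microdilution in Sabouraud dextrose broth per NCCLS/CLSI/EUCAST guidance. Values are geometric mean MIC per species (µg/mL).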

The next assay relates to Nakaseomyces glabratus. Briefly: Antifungal activity against Candida glabrata clinical isolates assessed as inhibition of microbial growth incubated for 24 hrs by broth microdilution method. The class given is functional. The procedure, abridged:
as §2

For another assay, the system named is Candida tropicalis. The assay can be described thus: Antifungal activity against Candida tropicalis clinical isolates assessed as inhibition of microbial growth incubated for 24 hrs by broth microdilution method. The class given is functional. The procedure, abridged: as §2
For a further assay, the system named is Pichia kudriavzevii. The assay can be described thus: Antifungal activity against Candida krusei clinical isolates assessed as inhibition of microbial growth incubated for 24 hrs by broth microdilution method. The class given is functional. The procedure, abridged:
as §2

Another assay deals with Candida parapsilosis. The assay can be described thus: Antifungal activity against Candida parapsilosis clinical isolates assessed as inhibition of microbial growth incubated for 24 hrs by broth microdilution method. Format: functional. The settings on record: Lodderomyces parapsilosis. The procedure, abridged: as §2
Another assay deals with [Candida] sake. Briefly: Antifungal activity against Candida sake clinical isolates assessed as inhibition of microbial growth incubated for 24 hrs by broth microdilution method. The note with it: Fermentozyma sake. Format: functional. The procedure, abridged:
as §2

Assay [1] relates to Streptococcus alpha-hemolyticus (Streptococcus sp.). The assay can be described thus: Antibacterial activity against Streptococcus Streptococcus alpha hemolyticus assessed as inhibition of microbial growth incubated for 18 to 22 hrs by broth microdilution method.

For the molecule `CC/C(C)=N\N=C1/NC(=O)CS1`, the minimum inhibitory concentration (MIC) with Staphylococcus aureus, with Staphylococcus warneri, in the assay on Enterococcus faecalis, in the assay on Escherichia coli, in the assay on Proteus mirabilis and in the assay on Enterobacter was ≥ 256 µg/mL throughout. Besides, the MIC in the assay on Klebsiella oxytoca is ≥ 256 µg/mL; in the assay with Candida albicans, 8 µg/mL; with Nakaseomyces glabratus it was 2 µg/mL; in the assay on Candida tropicalis, 2 µg/mL; in the assay on Pichia kudriavzevii it was 2 µg/mL; with Candida parapsilosis, 2 µg/mL. For the same molecule, the MIC in assay [Candida] sake is 2 µg/mL; in assay [1] it was ≥ 256 µg/mL.
For the molecule `C/C(=N/N=C1/SCC(=O)N1Cc1ccccc1)c1cccc2ccccc12`, the MIC in the assay with Staphylococcus aureus, in the assay on Staphylococcus warneri, in the assay on Enterococcus faecalis, with Escherichia coli, with Proteus mirabilis and with Enterobacter was ≥ 256 µg/mL throughout. Also, the MIC in the assay with Klebsiella oxytoca is ≥ 256 µg/mL; with Candida albicans it was 4 µg/mL; in the assay with Nakaseomyces glabratus, 4 µg/mL; in the assay with Candida tropicalis, 32 µg/mL; in the assay with Pichia kudriavzevii it was 16 µg/mL; in the assay with Candida parapsilosis, 16 µg/mL. The MIC in assay [Candida] sake stood at 4 µg/mL.
`C/C(=N/N=C1/SCC(=O)N1Cc1ccccc1)c1ccc2ccccc2c1`: the MIC in the assay with Staphylococcus aureus, in the assay on Staphylococcus warneri, with Enterococcus faecalis, with Escherichia coli, in the assay with Proteus mirabilis and in the assay on Enterobacter was ≥ 256 µg/mL each time. The MIC was ≥ 256 µg/mL in the assay with Klebsiella oxytoca; 8 µg/mL in the assay on Candida albicans; 16 µg/mL in the assay on Nakaseomyces glabratus; 256 µg/mL with Candida tropicalis; 16 µg/mL in the assay with Pichia kudriavzevii; 16 µg/mL in the assay on Candida parapsilosis. Further, the MIC in [Candida] sake was 16 µg/mL.
As to `CC(=O)c1ccc(/C(C)=N\N=C2\SCC(=O)N2Cc2ccccc2)cc1`, the MIC with Staphylococcus aureus, in the assay on Staphylococcus warneri, in the assay on Enterococcus faecalis, in the assay with Escherichia coli, with Proteus mirabilis and in the assay on Enterobacter was ≥ 256 µg/mL throughout. The MIC in the assay with Klebsiella oxytoca is ≥ 256 µg/mL; in the assay on Candida albicans it was 8 µg/mL; in the assay with Nakaseomyces glabratus, 2 µg/mL; in the assay with Candida tropicalis it was 32 µg/mL; with Pichia kudriavzevii it was 8 µg/mL; in the assay on Candida parapsilosis, 32 µg/mL. The MIC in assay [Candida] sake was found to be 8 µg/mL.
On to `C/C(=N/N=C1/SCC(=O)N1Cc1ccccc1)c1ccc(/C(C)=N\N=C2\SCC(=O)N2Cc2ccccc2)cc1`, for which the MIC in the assay on Staphylococcus aureus, in the assay on Staphylococcus warneri, in the assay on Enterococcus faecalis, in the assay on Escherichia coli, in the assay with Proteus mirabilis and in the assay on Enterobacter was ≥ 256 µg/mL in each case. Besides, the MIC with Klebsiella oxytoca is ≥ 256 µg/mL; in the assay on Candida albicans, 8 µg/mL; with Nakaseomyces glabratus, 2 µg/mL; in the assay on Candida tropicalis, 32 µg/mL; with Pichia kudriavzevii, 8 µg/mL; in the assay on Candida parapsilosis it was 32 µg/mL. Further, the MIC in [Candida] sake came to 8 µg/mL.
As to `O=C1CS/C(=N/N=C\c2c[nH]c3ccccc23)N1Cc1ccccc1`, the MIC in the assay on Staphylococcus aureus, with Staphylococcus warneri, in the assay with Enterococcus faecalis, in the assay with Escherichia coli, in the assay on Proteus mirabilis and in the assay with Enterobacter was ≥ 256 µg/mL each time. The MIC was ≥ 256 µg/mL in the assay on Klebsiella oxytoca; 256 µg/mL in the assay on Candida albicans; 16 µg/mL in the assay on Nakaseomyces glabratus; 256 µg/mL with Candida tropicalis; 2 µg/mL in the assay with Pichia kudriavzevii; 16 µg/mL in the assay with Candida parapsilosis. In addition, the minimum inhibitory concentration (MIC) in [Candida] sake stood at 16 µg/mL.
On to `O=C1CS/C(=N/N=C\c2ccc3c(c2)OCO3)N1Cc1ccccc1`, for which the MIC in the assay with Staphylococcus aureus, in the assay on Staphylococcus warneri, with Enterococcus faecalis, in the assay with Escherichia coli, with Proteus mirabilis and with Enterobacter was ≥ 256 µg/mL throughout. The MIC with Klebsiella oxytoca is ≥ 256 µg/mL; in the assay on Candida albicans, 8 µg/mL; in the assay on Nakaseomyces glabratus, 8 µg/mL; in the assay with Candida tropicalis, 8 µg/mL; in the assay on Pichia kudriavzevii it was 8 µg/mL; in the assay on Candida parapsilosis, 8 µg/mL. Moreover, the MIC in [Candida] sake was 8 µg/mL.
On to `O=C1CS/C(=N/N=C\c2cccc3ccccc23)N1Cc1ccccc1`, for which the MIC in the assay on Staphylococcus aureus, with Staphylococcus warneri, with Enterococcus faecalis, with Escherichia coli, in the assay with Proteus mirabilis and in the assay with Enterobacter was ≥ 256 µg/mL throughout. In addition, the MIC with Klebsiella oxytoca was ≥ 256 µg/mL; with Candida albicans, 8 µg/mL; in the assay with Nakaseomyces glabratus it was 8 µg/mL; with Candida tropicalis, 16 µg/mL; in the assay with Pichia kudriavzevii it was 16 µg/mL; with Candida parapsilosis, 16 µg/mL. In addition, the MIC in [Candida] sake amounted to 16 µg/mL.
Turning to `C/C(=N/N=C1/SCC(=O)N1Cc1ccccc1)c1ccncc1`, the MIC in the assay on Staphylococcus aureus, in the assay on Staphylococcus warneri, in the assay on Enterococcus faecalis, in the assay on Escherichia coli, in the assay with Proteus mirabilis and with Enterobacter was ≥ 256 µg/mL throughout. For the same molecule, the MIC with Klebsiella oxytoca was ≥ 256 µg/mL; in the assay on Candida albicans it was 8 µg/mL; in the assay on Nakaseomyces glabratus, 16 µg/mL; in the assay with Candida tropicalis it was 32 µg/mL; in the assay on Pichia kudriavzevii it was 2 µg/mL; in the assay with Candida parapsilosis, 32 µg/mL. Further, the minimum inhibitory concentration (MIC) in assay [Candida] sake worked out at 32 µg/mL.
`C/C(=N/N=C1/SCC(=O)N1Cc1ccccc1)c1ccc2ccc3ccccc3c2c1`: the MIC with Staphylococcus aureus, in the assay on Staphylococcus warneri, in the assay on Enterococcus faecalis, in the assay on Escherichia coli, in the assay with Proteus mirabilis and with Enterobacter was ≥ 256 µg/mL each time. The MIC in the assay on Klebsiella oxytoca is ≥ 256 µg/mL; in the assay with Candida albicans, 2 µg/mL; with Nakaseomyces glabratus it was 2 µg/mL; in the assay with Candida tropicalis, 2 µg/mL; in the assay on Pichia kudriavzevii, 4 µg/mL; in the assay on Candida parapsilosis it was 2 µg/mL. For the same molecule, the MIC in assay [Candida] sake was 8 µg/mL.
In the case of `C/C(=N/N=C1/SCC(=O)N1Cc1ccccc1)c1c[nH]c2ccccc12`, the MIC in the assay on Staphylococcus aureus, with Staphylococcus warneri, in the assay with Enterococcus faecalis, in the assay with Escherichia coli, in the assay on Proteus mirabilis and in the assay with Enterobacter was ≥ 256 µg/mL in each case. The minimum inhibitory concentration (MIC) with Klebsiella oxytoca was ≥ 256 µg/mL; in the assay with Candida albicans it was 8 µg/mL; in the assay with Nakaseomyces glabratus, 4 µg/mL; with Candida tropicalis, 16 µg/mL; in the assay on Pichia kudriavzevii, 4 µg/mL; with Candida parapsilosis, 32 µg/mL. The MIC in assay [Candida] sake is 8 µg/mL.
Take `C/C(=N\N=C1\SCC(=O)N1Cc1ccccc1)c1cc2ccccc2o1`: the minimum inhibitory concentration (MIC) with Staphylococcus aureus, with Staphylococcus warneri, in the assay on Enterococcus faecalis, in the assay on Escherichia coli, with Proteus mirabilis and with Enterobacter was ≥ 256 µg/mL throughout. Moreover, the MIC in the assay with Klebsiella oxytoca is ≥ 256 µg/mL; in the assay on Candida albicans it was 4 µg/mL; in the assay with Nakaseomyces glabratus, 4 µg/mL; in the assay with Candida tropicalis, 32 µg/mL; in the assay on Pichia kudriavzevii, 16 µg/mL; with Candida parapsilosis, 32 µg/mL. Further, in assay [Candida] sake, the MIC came to 4 µg/mL.
`C/C(=N/N=C1/SCC(=O)N1Cc1ccccc1)c1ccc2c(c1)OCCO2`: the MIC with Staphylococcus aureus, in the assay with Staphylococcus warneri, in the assay on Enterococcus faecalis, with Escherichia coli, in the assay with Proteus mirabilis and in the assay on Enterobacter was ≥ 256 µg/mL in each case. In addition, the MIC in the assay with Klebsiella oxytoca was ≥ 256 µg/mL; with Candida albicans it was 2 µg/mL; in the assay with Nakaseomyces glabratus it was 8 µg/mL; with Candida tropicalis it was 2 µg/mL; in the assay on Pichia kudriavzevii, 4 µg/mL; in the assay with Candida parapsilosis, 2 µg/mL. The MIC in [Candida] sake is 8 µg/mL.
For `C/C(=N/N=C1/SCC(=O)N1Cc1ccccc1)c1cc2ccccc2oc1=O`, the MIC in the assay with Staphylococcus aureus, in the assay with Staphylococcus warneri, with Enterococcus faecalis, in the assay on Escherichia coli, in the assay with Proteus mirabilis and in the assay on Enterobacter was ≥ 256 µg/mL throughout. For the same molecule, the MIC in the assay with Klebsiella oxytoca is ≥ 256 µg/mL; in the assay on Candida albicans, 256 µg/mL; in the assay with Nakaseomyces glabratus, 32 µg/mL; in the assay with Candida tropicalis it was 256 µg/mL; with Pichia kudriavzevii, 128 µg/mL; with Candida parapsilosis, 128 µg/mL. The minimum inhibitory concentration (MIC) in assay [Candida] sake came to 128 µg/mL.
Turning to `CC(C)(O/N=C(\C(=O)N[C@@H]1C(=O)N2C(C(=O)[O-])=C(C[n+]3ccccc3)CS[C@H]12)c1csc(N)n1)C(=O)O` [CEFTAZIDIME], the MIC in the assay with Staphylococcus aureus, in the assay with Staphylococcus warneri, with Enterococcus faecalis, with Escherichia coli, with Proteus mirabilis and in the assay with Enterobacter was 8 µg/mL in each case. The MIC (in the assay with Klebsiella oxytoca; in assay [1]) was 8 µg/mL each time.

The MIC is the least concentration at which growth counts as inhibited.
